Experimental data: ChEMBL document CHEMBL2034936, “Discovery and extensive in vitro evaluations of NK-HDAC-1: a chiral histone deacetylase inhibitor as a promising lead” (J Med Chem, 2012)
Calls of active or inactive are those of the source. The rule behind the calls is not given here.

Experiments:
MDA-MB-231 = test: cells; format: functional; settings: Homo sapiens, MDA-MB-231, 72 h
Histone deacetylase = test: Inhibition of HDAC in human HeLa cell nuclear extracts using Ac-Arg-Gly-Lys(Ac)-AMC substrate by fluorimetry; format: protein assay
A549 = test: cells; format: functional; settings: Homo sapiens, A549, 72 h
HepG2 = test: cells; format: functional; settings: Homo sapiens, HepG2, 72 h
[1] = molecular target: Histone deacetylase (Homo sapiens) (UniProt Q13547+O15379+Q9UBN7+Q92769+Q9UQL6+Q8WUI4+Q9BY41+Q96DB2+P56524+Q9UKV0+Q969S8); test: Inhibition of HDAC in human MDA-MB-231 cells assessed as stimulation of histone H3 acetylation at 5 uM incubated for 24 hrs by Western blot; format: cell-based
Procedure, shortened: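 MDA-MB-231 cells in 35-mm dishes, dosed 24 h at graded concentrations, then trypsinized and PBS-washed. Lysed in RIPA (50 mM Tris-HCl pH 7.5, protease and phosphatase inhibitors) for 30 min at 4 °C, then cleared at 12,000g. Lysate, 60 μg protein by BCA, run on SDS-PAGE and PVDF. Blotted with anti-acetyl-histone H3 and HRP anti-rabbit, read by ECL.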

K562 = test: cells; format: functional; settings: Homo sapiens, K562, 72 h
PC-3 = test: cells; format: functional; settings: Homo sapiens, PC-3, 72 h
COLO 205 [2] = test: cells; format: functional; settings: Homo sapiens, COLO 205, 72 h
OVCAR-3 = test: cells; format: functional; settings: Homo sapiens, OVCAR-3, 72 h
SW-620 = test: cells; format: functional; settings: Homo sapiens, SW-620, 72 h
NCI-H460 = test: Growth inhibition of human NCI-H460 cells after 72 hrs by MTS assay; format: functional; settings: NCI-H460, 72 h
HT-29 = test: Growth inhibition of human HT-29 cells after 72 hrs by MTS assay; format: functional; settings: HT-29, 72 h
MOLT-4 = test: Growth inhibition of human MOLT4 cells after 72 hrs by MTS assay; format: functional; settings: MOLT-4, 72 h
[3] = Apparent permeability from basolateral to apical side in human Caco2 cells at 10 uM; format: ADME, cell-based; settings: Caco-2
Procedure, shortened: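 Caco-2 monolayers, test compound at 10 μM. Apparent permeability measured in both directions, apical to basolateral and basolateral to apical. Efflux ratio = P_app B to A / P_app A to B. Run by a contract lab following published methods. Mean of three independent triplicate experiments.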

[4] = Half life in mouse plasma; format: ADME, cell-free
COLO 205 [5] = test: Growth inhibition of human COLO205 cells after 72 hrs by MTS assay; format: functional; settings: COLO 205, 72 h
HCT-116 = test: Growth inhibition of human HCT116 cells after 72 hrs by MTS assay; format: functional; settings: HCT-116, 72 h
Cytochrome P450 3A4 = Cytochrome P450 3A4 (Homo sapiens, UniProt P08684); test: Inhibition of human CYP3A4; format: ADME
Sequence of Cytochrome P450 3A4 (P08684 whole entry): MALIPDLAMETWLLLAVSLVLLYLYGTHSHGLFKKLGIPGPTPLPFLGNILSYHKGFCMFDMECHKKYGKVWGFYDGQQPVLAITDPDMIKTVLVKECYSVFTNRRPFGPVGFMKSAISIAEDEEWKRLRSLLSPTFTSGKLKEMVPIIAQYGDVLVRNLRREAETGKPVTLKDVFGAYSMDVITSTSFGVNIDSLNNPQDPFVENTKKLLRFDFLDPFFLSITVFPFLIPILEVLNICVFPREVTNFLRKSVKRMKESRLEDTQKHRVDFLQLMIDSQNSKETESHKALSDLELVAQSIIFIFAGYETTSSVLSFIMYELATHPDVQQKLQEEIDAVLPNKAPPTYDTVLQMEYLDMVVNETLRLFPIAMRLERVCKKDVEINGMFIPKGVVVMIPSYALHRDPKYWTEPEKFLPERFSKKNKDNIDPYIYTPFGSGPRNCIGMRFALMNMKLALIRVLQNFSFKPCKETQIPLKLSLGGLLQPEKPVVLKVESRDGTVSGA

[6] = Half life in mouse liver microsomes; format: ADME, Microsome
[7] = Lipophilicity, log D of the compound in pH 7.4 PBS buffer; format: physicochemical
SNB-75 = test: Growth inhibition of human SNB75 cells after 72 hrs by MTS assay; format: functional; settings: SNB-75, 72 h
[8] = Solubility in neutral water; format: physicochemical
OVCAR-5 = test: Growth inhibition of human OVCAR5 cells after 72 hrs by MTS assay; format: functional; settings: OVCAR-5, 72 h
UACC-62 = test: Growth inhibition of human UACC62 cells after 72 hrs by MTS assay; format: functional; settings: UACC-62, 72 h
NCI-H322M = test: Growth inhibition of human NCI-H322M cells after 72 hrs by MTS assay; format: functional
CCRF-CEM = test: Growth inhibition of human CCRF-CEM cells after 72 hrs by MTS assay; format: functional

Row | Structure (SMILES) | GI50 (MDA-MB-231) | IC50 (Histone deacetylase) | GI50 (A549) | GI50 (HepG2) | further results
1 | CCC(C)C(c1nc2ccccc2o1)n1cc(/C=C/C(=O)NO)nn1 (racemic) | 190 nM | 4 nM | 520 nM | 1700 nM | 
2 | O=C(O)CC(c1nc2ccccc2o1)n1cc(/C=C/C(=O)NO)nn1 (racemic) | > 20000 nM | 140 nM | > 20000 nM | > 20000 nM | 
3 | CC(C)C(c1nc2ccccc2o1)n1cc(/C=C/C(=O)NO)nn1 (racemic) | 170 nM | 23 nM | 400 nM | 1000 nM | histone H3 acetylation activity (active/not active) [1]: Active
4 | O=C(/C=C/c1cn(Cc2nc3ccccc3o2)nn1)NO | 1400 nM | 105 nM | 4700 nM | 6100 nM | GI50 (K562): 720 nM; histone H3 acetylation activity (active/not active) [1]: Active; GI50 (PC-3): 1600 nM; GI50 (COLO 205 [2]): 1100 nM; GI50 (OVCAR-3): 1900 nM; GI50 (SW-620): 1200 nM
5 | O=C(CCCCCCC(=O)Nc1ccccc1)NO [VORINOSTAT] |  |  |  |  | GI50 (NCI-H460): 790 nM; GI50 (HT-29): 790 nM; GI50 (MOLT-4): 400 nM; Papp B→A at 10 µM [3]: 1.7 ×10⁻⁶ cm/s; half-life [4]: 3.3 h; GI50 (COLO 205 [5]): 790 nM; GI50 (HCT-116): 400 nM; INH (Cytochrome P450 3A4): 24.8 µM; half-life [6]: 1.37 h; logD [7]: 1; GI50 (SNB-75): 790 nM; solubility [8]: > 170 µg/mL; GI50 (OVCAR-5): 790 nM; GI50 (UACC-62): 400 nM; GI50 (NCI-H322M): 790 nM; GI50 (CCRF-CEM): 800 nM
6 | O=C(/C=C/c1cn(C(Cc2ccccc2)c2nc3ccccc3o2)nn1)NO (racemic) | 5500 nM | 219 nM | 4400 nM | 5900 nM | 
7 | CC(C)CC(c1nc2ccccc2o1)n1cc(/C=C/C(=O)NO)nn1 (racemic) | 280 nM | 19 nM | 660 nM | 2200 nM | 
